According to ChEMBL document CHEMBL3997808 (J Med Chem, 2017):
≈ marks a conversion by molar mass, not a printed value.

Key:
[1] = Drug metabolism in rat hepatocytes assessed as (S)-3-amino-5-methyl-2,3-dihydrobenzo[b][1,4]oxazepin-4(5H)-one formation at 10 uM measured up to 4 hrs; assay type: ADME, cell-based, Hepatocyte
Outline: (§1)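 Compound at 10 μM was incubated with hepatocyte suspensions at 1 million cells/mL. Incubation ran at 37°C under 5% CO2:95% O2 for up to 4 h.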

[2] = molecular target: T1, Receptor-interacting serine/threonine-protein kinase 1 (Mus musculus, UniProt Q60855); experiment: Displacement of (14-(2-{[3-({2-{[4-(cyanomethyl)phenyl]amino}-6-[(5-cyclopropyl-1H-pyrazol-3-yl)-amino]-4-pyrimidinyl}amino)propyl]amino}-2-oxoethyl)-16,16,18,18-tetramethyl-6,7,7a,8a,9,10,16,18-octahydrobenzo[2'',3'']indolizino-[8'',7'':5',6']pyrano[3',2':3,4]pyrido[1,2-a]indol-5-ium-2-sulfonate from mouse RIP1 (1 to 378 residues) expressed in baculovirus infected insect cells measured for 50 mins by fluorescence polarization assay
T1 sequence (Q60855 whole entry): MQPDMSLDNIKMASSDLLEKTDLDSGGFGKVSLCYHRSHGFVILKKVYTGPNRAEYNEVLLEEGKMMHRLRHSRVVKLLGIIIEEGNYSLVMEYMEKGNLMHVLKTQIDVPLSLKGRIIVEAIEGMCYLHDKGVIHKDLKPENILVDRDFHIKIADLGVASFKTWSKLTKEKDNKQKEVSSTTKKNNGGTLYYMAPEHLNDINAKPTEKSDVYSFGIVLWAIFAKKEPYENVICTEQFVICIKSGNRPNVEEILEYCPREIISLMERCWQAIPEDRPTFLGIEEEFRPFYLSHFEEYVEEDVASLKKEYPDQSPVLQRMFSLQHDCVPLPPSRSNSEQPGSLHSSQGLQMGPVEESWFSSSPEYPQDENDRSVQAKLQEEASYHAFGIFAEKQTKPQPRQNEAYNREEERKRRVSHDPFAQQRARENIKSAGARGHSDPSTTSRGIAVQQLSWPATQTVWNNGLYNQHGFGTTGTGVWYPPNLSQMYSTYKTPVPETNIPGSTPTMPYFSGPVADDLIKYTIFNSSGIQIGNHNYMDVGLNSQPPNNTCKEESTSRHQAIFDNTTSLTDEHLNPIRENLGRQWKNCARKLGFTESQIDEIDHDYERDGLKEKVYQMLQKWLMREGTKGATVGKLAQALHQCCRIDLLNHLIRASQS
Outline: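 Competitive FP binding assay in which test compounds displace a fluorescently labeled ATP-competitive ligand from RIP1.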

[3] = Stability in dog microsomes measured up to 45 mins; assay type: ADME, Canis lupus familiaris, Microsome; conditions: 0.75 h
[4] = Inhibition of recombinant human cytochrome P450; assay type: ADME; conditions: recombinant enzyme
[5] = Kinetic solubility in phosphate buffer saline at pH 7.4 by chemiluminescence nitrogen detection method; assay type: physicochemical; conditions: phosphate buffered saline, read-out: Kinetic_solubility
Outline: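 Kinetic aqueous solubility measured by chemiluminescent nitrogen detection (CLND) in phosphate-buffered saline pH 7.4. The solution was prepared from a DMSO stock of the inhibitor.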

[6] = Fraction unbound in cynomolgus monkey blood; assay type: ADME, tissue-based, Macaca fascicularis
[7] = AUC in rat at 2.1 mg/kg, po; assay type: ADME, organism-based; conditions: in vivo
[8] = Solubility of the compound in FaSSIF; assay type: physicochemical
[9] = Drug metabolism in rat hepatocytes assessed as glucuronide metabolite M569 formation at 10 uM measured up to 4 hrs; assay type: ADME, cell-based, Hepatocyte; outline: as §1
[10] = Drug metabolism in rat hepatocytes assessed as 5-benzyl-1H-1,2,4-triazole-3-carboxylic acid formation at 10 uM measured up to 4 hrs; assay type: ADME, cell-based, Hepatocyte; outline: as §1
[11] = Drug metabolism in rat hepatocytes assessed as (S)-5-benzyl-N-(4-oxo-2,3,4,5-tetrahydrobenzo[b][1,4]oxazepin-3-yl)-1H-1,2,4-triazole-3-carboxamide formation at 10 uM measured up to 4 hrs; assay type: ADME, cell-based, Hepatocyte; outline: as §1
[12] = Cmax in rat at 2.1 mg/kg, po; assay type: ADME, organism-based; set-up: dose 2.1 mg/kg, route oral; conditions: in vivo
[13] = Clearance in rat at 1.1 mg/kg, iv; assay type: ADME, organism-based; conditions: in vivo
Colon = experiment: Drug uptake in Han Wistar rat colon at 2 mg/kg, iv administered as 4 hrs infusion; assay type: ADME, organism-based; conditions: in vivo
Outline: (§2)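 Rats received a 4 h iv infusion, after which terminal tissue samples were collected. Parent drug concentrations were measured in each tissue and compared with blood levels.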

Rattus norvegicus = experiment: Toxicity in rat at 2 to 1000 mg/kg, po after 1 month; assay type: organism-based; conditions: in vivo, 730.5 h
[14] = Cmax in cynomolgus monkey at 1.9 mg/kg, po; assay type: ADME, organism-based, Macaca fascicularis; set-up: dose 1.9 mg/kg, route oral; conditions: in vivo
Cytochrome P450 2C9 = Cytochrome P450 2C9 (Homo sapiens, UniProt P11712); experiment: Inhibition of recombinant human CYP2C9; assay type: ADME
[15] = Half-life in cynomolgus monkey at 1.2 mg/kg, iv; assay type: ADME, organism-based, Macaca fascicularis; conditions: in vivo
[16] = Drug metabolism in human hepatocytes assessed as (S)-5-benzyl-N-(4-oxo-2,3,4,5-tetrahydrobenzo[b][1,4]oxazepin-3-yl)-1H-1,2,4-triazole-3-carboxamide formation at 10 uM measured up to 4 hrs; assay type: ADME, cell-based, Hepatocyte; outline: as §1
[17] = Drug metabolism in cynomolgus monkey hepatocytes assessed as glucuronide metabolite M569 formation at 10 uM measured up to 4 hrs; assay type: ADME, cell-based, Macaca fascicularis, Hepatocyte; outline: as §1
[18] = AUC in cynomolgus monkey at 1.9 mg/kg, po; assay type: ADME, organism-based, Macaca fascicularis; conditions: in vivo
Kidney = experiment: Drug uptake in Han Wistar rat kidney at 2 mg/kg, iv administered as 4 hrs infusion; assay type: ADME, organism-based; conditions: in vivo; outline: as §2
[19] = Drug metabolism in cynomolgus monkey hepatocytes assessed as (S)-3-amino-5-methyl-2,3-dihydrobenzo[b][1,4]oxazepin-4(5H)-one formation at 10 uM measured up to 4 hrs; assay type: ADME, cell-based, Macaca fascicularis, Hepatocyte; outline: as §1
[20] = Drug metabolism in human hepatocytes assessed as (S)-3-amino-5-methyl-2,3-dihydrobenzo[b][1,4]oxazepin-4(5H)-one formation at 10 uM measured up to 4 hrs; assay type: ADME, cell-based, Hepatocyte; outline: as §1
Blood = experiment: Drug uptake in Han Wistar rat blood at 2 mg/kg, iv administered as 4 hrs infusion; assay type: ADME, organism-based; conditions: in vivo; outline: as §2
[21] = Stability in rat microsomes measured up to 45 mins; assay type: ADME, Microsome; conditions: 0.75 h
Brain = experiment: Drug uptake in Han Wistar rat brain at 2 mg/kg, iv administered as 4 hrs infusion; assay type: ADME, organism-based; conditions: in vivo; outline: as §2
[22] = Volume of distribution at steady state in rat at 1.1 mg/kg, iv; assay type: ADME, organism-based; conditions: in vivo, read-out: Vdss
[23] = Fraction unbound in human blood; assay type: ADME, tissue-based
[24] = Volume of distribution at steady state in cynomolgus monkey at 1.2 mg/kg, iv; assay type: ADME, organism-based, Macaca fascicularis; conditions: in vivo, read-out: Vdss
[25] = Drug metabolism in cynomolgus monkey hepatocytes assessed as (S)-5-benzyl-N-(4-oxo-2,3,4,5-tetrahydrobenzo[b][1,4]oxazepin-3-yl)-1H-1,2,4-triazole-3-carboxamide formation at 10 uM measured up to 4 hrs; assay type: ADME, cell-based, Macaca fascicularis, Hepatocyte; outline: as §1
[26] = Drug metabolism in rat hepatocytes assessed as 5-(hydroxy(phenyl)methyl)-N-((S)-5-methyl-4-oxo-2,3,4,5-tetrahydrobenzo[b][1,4]oxazepin-3-yl)-1H-1,2,4-triazole-3-carboxamide formation at 10 uM measured up to 4 hrs; assay type: ADME, cell-based, Hepatocyte; outline: as §1
[27] = molecular target: Voltage-gated inwardly rectifying potassium channel KCNH2 (Homo sapiens, UniProt Q12809); experiment: Inhibition of human ERG expressed in HEK293 cells; assay type: cell-based
[28] = Drug metabolism in cynomolgus monkey hepatocytes assessed as 5-benzyl-1H-1,2,4-triazole-3-carboxylic acid formation at 10 uM measured up to 4 hrs; assay type: ADME, cell-based, Macaca fascicularis, Hepatocyte; outline: as §1
MDR1 = experiment: Permeability across dog MDCK cells expressing MDR1; assay type: ADME, cell-based, Canis lupus familiaris; conditions: read-out: permeability

Chain of Voltage-gated inwardly rectifying potassium channel KCNH2 (Q12809 whole entry): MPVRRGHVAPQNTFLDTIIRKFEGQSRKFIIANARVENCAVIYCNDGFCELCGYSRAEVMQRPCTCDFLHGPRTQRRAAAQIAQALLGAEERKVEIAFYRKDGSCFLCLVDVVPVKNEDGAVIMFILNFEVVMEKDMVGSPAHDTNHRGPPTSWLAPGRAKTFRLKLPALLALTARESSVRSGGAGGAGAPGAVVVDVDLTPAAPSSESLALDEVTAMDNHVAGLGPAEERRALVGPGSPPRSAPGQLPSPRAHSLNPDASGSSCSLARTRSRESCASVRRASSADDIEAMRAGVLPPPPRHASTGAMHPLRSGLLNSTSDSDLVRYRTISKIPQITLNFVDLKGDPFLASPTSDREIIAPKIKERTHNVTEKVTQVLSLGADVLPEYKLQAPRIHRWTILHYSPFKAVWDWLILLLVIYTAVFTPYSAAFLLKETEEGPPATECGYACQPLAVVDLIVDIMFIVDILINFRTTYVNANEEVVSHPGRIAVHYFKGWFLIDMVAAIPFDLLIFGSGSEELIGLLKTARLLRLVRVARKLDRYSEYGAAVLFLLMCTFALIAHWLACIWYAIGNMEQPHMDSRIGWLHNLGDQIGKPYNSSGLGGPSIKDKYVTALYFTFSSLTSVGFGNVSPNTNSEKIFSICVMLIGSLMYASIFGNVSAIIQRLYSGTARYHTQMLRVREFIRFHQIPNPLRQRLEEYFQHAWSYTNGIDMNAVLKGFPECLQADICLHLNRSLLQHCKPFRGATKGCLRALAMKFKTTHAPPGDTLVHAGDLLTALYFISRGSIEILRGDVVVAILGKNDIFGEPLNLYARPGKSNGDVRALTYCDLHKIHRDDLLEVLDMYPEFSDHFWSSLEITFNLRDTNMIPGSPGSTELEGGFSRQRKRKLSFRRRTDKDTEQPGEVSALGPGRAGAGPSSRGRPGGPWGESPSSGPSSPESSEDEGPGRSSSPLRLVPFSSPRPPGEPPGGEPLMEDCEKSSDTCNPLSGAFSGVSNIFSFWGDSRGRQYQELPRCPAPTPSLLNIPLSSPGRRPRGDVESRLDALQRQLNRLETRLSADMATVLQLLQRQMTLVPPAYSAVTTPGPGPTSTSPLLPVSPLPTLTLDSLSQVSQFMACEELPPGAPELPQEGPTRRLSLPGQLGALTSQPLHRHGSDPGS
Chain of Cytochrome P450 2C9 (P11712 whole entry): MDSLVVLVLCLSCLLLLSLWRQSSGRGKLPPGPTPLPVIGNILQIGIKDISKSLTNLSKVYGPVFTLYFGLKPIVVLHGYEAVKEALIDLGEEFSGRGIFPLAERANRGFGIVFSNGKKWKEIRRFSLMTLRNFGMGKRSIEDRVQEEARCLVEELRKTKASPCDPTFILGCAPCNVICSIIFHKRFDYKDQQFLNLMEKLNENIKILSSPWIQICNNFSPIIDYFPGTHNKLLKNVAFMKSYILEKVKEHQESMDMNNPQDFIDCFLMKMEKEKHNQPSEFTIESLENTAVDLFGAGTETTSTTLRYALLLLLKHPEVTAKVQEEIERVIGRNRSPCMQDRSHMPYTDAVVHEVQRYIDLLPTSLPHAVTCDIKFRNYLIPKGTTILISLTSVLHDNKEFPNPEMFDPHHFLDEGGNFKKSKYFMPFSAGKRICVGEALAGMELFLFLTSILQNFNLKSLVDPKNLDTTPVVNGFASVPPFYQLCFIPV

With `CN1C(=O)[C@@H](NC(=O)c2nnc(Cc3ccccc3)[nH]2)COc2ccccc21` [GSK2982772] the Drug metabolism [1] was “Metabolite_Detected”, the IC50 [2] was 2.5 µM and the Stability [3] was “Stable”. For the same molecule, the “inhibition (INH)” value [4] was “Not Active”, the solubility kinetic [5] was 100 µg/mL (≈ 265 µM) and the fraction unbound [6] was 0.11. For the same molecule, the AUC [7] was 2300 ng·h/mL, the solubility [8] was 230 µg/mL (≈ 609 µM) and the Drug metabolism [9] was “Metabolite_Detected”. The Drug metabolism [10] was “Metabolite_Detected”, the Drug metabolism [11] was “Metabolite_Detected” and the Cmax [12] was 810 ng/mL. The clearance [13] was 17 mL/min/kg, the Drug uptake (Colon) was “Active” and the Activity (Rattus norvegicus) was “Non-Toxic”. It also gave a Cmax [14] of 720 ng/mL, an IC50 (Cytochrome P450 2C9) of 25 µM and a half-life [15] of 6.5 h. The Drug metabolism [16] was “Metabolite_Detected”, the Drug metabolism [17] was “Metabolite_Detected” and the AUC [18] was 2900 ng·h/mL. For the same molecule, the Drug uptake (Kidney) was “Active”, the Drug metabolism [19] was “Metabolite_Detected” and the Drug metabolism [20] was “Metabolite_Detected”. The Drug uptake (Blood) was “Active”, the Stability [21] was “Stable” and the Drug uptake (Brain) was 4%. For the same molecule, the Vd [22] was 2.7 L/kg, the fraction unbound [23] was 0.074 and the Vd [24] was 2.2 L/kg. The Drug metabolism [25] was “Metabolite_Detected”, the Drug metabolism [26] was “Metabolite_Detected” and the IC50 [27] was 195 µM. The Drug metabolism [28] was “Metabolite_Detected” and the Papp (MDR1) was 21 ×10⁻⁶ cm/s.
